# Tests used:
# [1] = molecular target: T1, Peroxisome proliferator-activated receptor gamma (Mus musculus, UniProt P37238); assay: Agonist activity at mouse PPARgamma expressed in HEK293 cells co-expressing with Gal4 reporter vector after 24 hrs by dual-luciferase reporter assay; type: cell-based
# T1 sequence (P37238 whole entry): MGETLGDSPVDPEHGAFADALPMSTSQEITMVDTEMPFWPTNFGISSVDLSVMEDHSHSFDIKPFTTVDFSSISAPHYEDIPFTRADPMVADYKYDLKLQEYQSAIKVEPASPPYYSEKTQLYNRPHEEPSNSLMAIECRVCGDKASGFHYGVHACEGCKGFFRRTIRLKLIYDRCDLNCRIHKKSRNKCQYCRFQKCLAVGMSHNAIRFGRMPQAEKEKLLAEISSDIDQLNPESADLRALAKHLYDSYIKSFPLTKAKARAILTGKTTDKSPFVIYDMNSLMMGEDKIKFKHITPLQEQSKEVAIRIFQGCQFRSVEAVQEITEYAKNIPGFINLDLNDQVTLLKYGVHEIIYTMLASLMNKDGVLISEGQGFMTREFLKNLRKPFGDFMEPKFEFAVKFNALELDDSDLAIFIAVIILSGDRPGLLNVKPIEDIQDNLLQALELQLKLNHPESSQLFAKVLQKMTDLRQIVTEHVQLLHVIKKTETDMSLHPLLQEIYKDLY
# Outline: (§1)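 HEK-293 cells grown in DMEM with 10% FBS at 37 °C under 5% CO2 and plated at 1 × 10^4 cells/well. Cells co-transfected with pCMX-Gal-mPPARγ-LBD and MH100×4TK-Luc reporter, using Renilla as internal control. Compounds added at a range of concentrations for 24 h, then dual-luciferase read-out. EC50 is the concentration giving half-maximal fold activation; Emax is the maximal fold activation. Means ± SD from four independent experiments.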
# [2] = molecular target: T2, Peroxisome proliferator-activated receptor gamma (Mus musculus) (UniProt P37238); assay: Agonist activity at mouse PPARgamma expressed in HEK293 cells co-expressing with Gal4 reporter vector assessed as fold activation after 24 hrs by dual-luciferase reporter assay; type: cell-based; outline: as §1
# T2 sequence (whole entry): T1 sequence (P37238 whole entry)
# [3] = Inhibition of Saccharomyces cerevisiae alpha-glucosidase
compound,measurement,setting,value
C=C1[C@@H](CC/C(C)=C/CO)[C@@]2(C)CCC[C@](C)(C(=O)O)[C@@H]2[C@H](OC(=O)c2ccccc2)[C@H]1OC(C)=O,EC50,[1],0.9 µM
same,Emax,[2],24.7
CC(=O)O[C@@H]1[C@@H](OC(=O)c2ccccc2)[C@@H]2[C@](C)(CCC[C@@]2(C)C(=O)O)[C@H](CC/C(C)=C/CO)[C@@]12CO2,EC50,[1],> 100 µM
C=C1[C@@H](CC/C(C)=C/CO)[C@@]2(C)CCC[C@](C)(C(=O)O)[C@@H]2[C@H](OC(=O)c2ccccc2)[C@H]1O,EC50,[1],> 100 µM
COc1ccc(-c2oc3cc(O)cc(O)c3c(=O)c2O[C@@H]2O[C@H](COC(=O)/C=C/c3ccc(O)cc3)[C@@H](O)[C@H](O)[C@H]2O)cc1OC,EC50,[1],> 100 µM
O=c1cc(-c2ccc(O)cc2)oc2c([C@@H]3OC[C@H](O)[C@H](O)[C@H]3O)c(O)cc(O)c12,EC50,[1],> 100 µM
COc1ccc(-c2cc(=O)c3c(O)c(OC)c(O)c(OC)c3o2)cc1O,EC50,[1],4.3 µM
same,Emax,[2],2
CN(CCOc1ccc(CC2SC(=O)NC2=O)cc1)c1ccccn1 (centres undefined),Emax,[2],11.8
C[C@@]12CC[C@]3(C1)[C@H](CC2=O)C[C@@H](OC(=O)c1ccccc1)[C@@H]1[C@]3(C)CCC[C@]1(C)C(=O)O [4-EPI-SCOPADULCIC ACID B],EC50,[1],> 100 µM
same,IC50,[3],0.0146 mM
C[C@H]1O[C@H](O[C@H]2[C@H](O)[C@@H](O)[C@@H](O[C@H]3[C@H](O)[C@@H](O)C(O)O[C@@H]3CO)O[C@@H]2CO)[C@H](O)[C@@H](O)[C@@H]1N[C@H]1C=C(CO)[C@@H](O)[C@H](O)[C@H]1O (some centres undefined) [ACARBOSE],IC50,[3],3.76 mM
O=c1cc(-c2ccc(O)cc2)oc2cc(O)cc(O)c12 [APIGENIN],EC50,[1],24.9 µM
same,Emax,[2],3.4
C=C(C)[C@@H]1CC[C@]2(C(=O)O)CC[C@]3(C)[C@H](CC[C@@H]4[C@@]5(C)CC[C@H](O)C(C)(C)[C@@H]5CC[C@]43C)[C@@H]12 [BETULINIC ACID],EC50,[1],> 100 µM
COc1c(O)cc2oc(-c3ccc(O)cc3)cc(=O)c2c1O [HISPIDULIN],EC50,[1],7.3 µM
same,Emax,[2],11.3
COc1c(O[C@@H]2O[C@H](CO)[C@@H](O)[C@H](O)[C@H]2O)cc2oc(-c3ccc(O)cc3)cc(=O)c2c1O [HISPIDULOSIDE],EC50,[1],> 100 µM
O=c1cc(-c2ccc(O)c(O)c2)oc2cc(O)cc(O)c12 [LUTEOLIN],EC50,[1],2.3 µM
same,Emax,[2],7.6
COc1ccc(-c2cc(=O)c3c(O)c(OC)c(O[C@@H]4O[C@H](CO[C@@H]5O[C@@H](C)[C@H](O)[C@@H](O)[C@H]5O)[C@@H](O)[C@H](O)[C@H]4O)cc3o2)cc1 [PECTOLINARIN],EC50,[1],> 100 µM
C=C1C[C@@H](OC(=O)c2ccccc2)[C@@H]2[C@](C)(CCC[C@@]2(C)C(=O)O)[C@@H]1CC/C(C)=C/CO [SCOPARIC ACID A],EC50,[1],> 100 µM
O=c1cc(-c2ccc(O)cc2)oc2cc(O)c(O)c(O)c12 [SCUTELLAREIN],EC50,[1],16.4 µM
same,Emax,[2],3.4

# Source: ChEMBL document CHEMBL3351408, “Bioactive diterpenoids and flavonoids from the aerial parts of Scoparia dulcis” (J Nat Prod, 2014)
